CHO parental Ca = ATP-evoked calcium signal inhibitors, parental CHO, primary screen, counter-screen for OX1R antagonist project, cell-based, fluorescence, Fluo-8 calcium dye; parental CHO-K1, ATP-induced calcium, Fluo-8 fluorescence; inhibition, % at 5.6 µM; 0.63% of 330,000 active; AID 463079, 2010;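 active means inhibition above that plate's mean sample inhibition plus 3 SD, cut at about 26% in these data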;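 further: 0% = ATP-challenged DMSO wells and 100% = DMSO wells without ATP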
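Test system: untransfected parental CHO cell line; also added: ATP stimulus; dosing: 5.6 µM, single dose; signal: calcium-sensitive Fluo-8 fluorescence; measure: percent inhibition of ATP-evoked calcium rise, normalized to controls; benchmarks: low control ATP plus DMSO, high control DMSO only; replication: one well per compound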
OXTR potentiator = human OXTR potentiators, primary screen, fluorescence, CHO-OTR cells, Fluo-8 calcium. Oxytocin receptor (Homo sapiens), P30559. Fluo-8 calcium fluorescence, potentiator mode; 0% = oxytocin EC15, 100% = EC100. activation, % at 3 µM. 0.061% of 320,000 active. AID 2445, 2010;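 active means activation above that plate's cutoff, the mean activation of tested compounds plus 3 SD, cut at about 6.6% in these data, passing the limit was not always enough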;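 further: 100% uses oxytocin at 75 nM as the full agonist control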
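assay system = CHO-OTR cells, human receptor | schedule = compound 6 min at room temperature before oxytocin, 100 s read | detection = Fluo-8 intracellular calcium fluorescence, ex 470-495, em 515-575 nm | evaluation = normalized max/min fluorescence ratio, % activation | control set = EC15 oxytocin alone as 0%, 75 nM oxytocin (EC100) as 100%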
OXTR agonist = human OXTR agonists, primary screen, fluorescence, CHO-OTR cells, Fluo-8 calcium; Oxytocin receptor (Homo sapiens), P30559; Fluo-8 calcium fluorescence; normalized: DMSO 0%, oxytocin 100%; activation, % at 3 µM; 0.32% of 320,000 active;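 active means activation above the mean of all tested compounds plus 3 SD, cutoff set per screening run, cut at about 20% in these data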;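 further: peak over basal fluorescence ratio from a 100 s FLIPR kinetic read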
OX1R antag-1 = OX1R (HCRTR1) antagonists, primary screen, fluorescence, CHO/OX1R cells, Fluo-8 calcium, orexin A; Fluo-8 calcium fluorescence; AID 434989, 2010; 0.43% of 330,000 active; inhibition, % at 5 µM;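 active means inhibition above its plate's threshold, mean inhibition of all tested compounds on the plate plus 3 SD, cut at about 37% in these data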;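 further: 0% = orexin A challenge wells and 100% = SB-334867-A antagonist wells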
V1R ag counter = agonists of human V1a receptor, primary screen, counter-screen for OXTR agonist project, fluorescence, CHO-V1R cells | Vasopressin V1a receptor (Homo sapiens), P37288 | Fluo-8 calcium fluorescence, agonist mode; 0% DMSO, 100% 3 nM vasopressin | activation, % at 3 µM | 0.25% of 320,000 active;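 active means activation above the mean activation of all tested compounds plus 3 SD, per screening run, cut at about 20% in these data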;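 further: signal is peak over basal fluorescence ratio across a 100 second FLIPR read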
Target sequence (P37288 whole entry, looked up): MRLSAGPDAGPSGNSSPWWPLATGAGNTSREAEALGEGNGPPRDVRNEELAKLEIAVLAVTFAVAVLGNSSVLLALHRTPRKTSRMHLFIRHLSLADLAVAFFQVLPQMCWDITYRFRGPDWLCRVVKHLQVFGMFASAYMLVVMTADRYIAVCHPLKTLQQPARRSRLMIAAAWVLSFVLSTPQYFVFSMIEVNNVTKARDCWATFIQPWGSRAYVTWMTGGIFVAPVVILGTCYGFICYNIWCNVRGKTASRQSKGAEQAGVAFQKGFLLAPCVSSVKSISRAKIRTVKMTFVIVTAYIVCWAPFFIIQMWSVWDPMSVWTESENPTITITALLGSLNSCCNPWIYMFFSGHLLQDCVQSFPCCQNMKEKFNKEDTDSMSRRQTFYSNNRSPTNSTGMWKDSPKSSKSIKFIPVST
OX1R antag-2 = antagonists of human orexin 1 receptor (OX1R). AID 485270, 2010. 1.8% of 330,000 active. OX1R-expressing cells, FRET antagonist read-out. Orexin/Hypocretin receptor type 1 (Homo sapiens), O43613. inhibition, % at 6.6 µM; in the data active means inhibition mostly above about 38%, no sharp cut-off; inactive means mostly below about 40%;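 further: 0% = agonist challenge alone and 100% = reference antagonist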
The depositor's hits bear a star; . = not tested or not shown. In the library only some 2.7% were active in any assay of this set; here they are far more common.

SMILES | CHO parental Ca | OXTR potentiator | OXTR agonist | OX1R antag-1 | V1R ag counter | OX1R antag-2
CCN1CCN(c2ccc(NC(=O)c3cccc(F)c3)cc2Cl)CC1 | -13 | -20 | 3 | -20 | 1 | 11
CCOC(=O)C1=CN(Cc2ccco2)S(=O)(=O)NC1c1ccc(C(F)(F)F)cc1 (centres undefined) | -21 | . | . | -3 | . | 12
Cc1ccc(C)c(NC(=O)C2CCCN(S(=O)(=O)c3c(C)nn(C)c3C)C2)c1 (centres undefined) | -20 | -6 | 2 | -11 | 3 | 19
CCCOc1ccc(-c2c(C(=O)N/N=C/c3ccc(OCC)cc3)nnn2-c2nonc2N)cc1 | -21 | 10 | 1 | -31 | 0 | 19
O=C(c1ccc2ccccc2c1)N1CCN(c2ccc([N+](=O)[O-])c(N3CCOCC3)c2)CC1 | -14 | -12 | 1 | -41 | 4 | 43
O=C(COc1ccccc1F)Nc1nnc(C2CCCC2)s1 | -24 | -8 | -1 | -23 | 1 | 3
CC(=O)N=c1c(C#N)cc2c(=O)n3ccccc3nc2n1CCCOC(C)C | -6 | 0 | 0 | -8 | 0 | 31
O=C(NCc1ccccn1)Nc1cc(Cl)cc(Cl)c1 | 29* | -9 | 3 | 3 | 9 | 8
CON(c1nc(N(C)C)nc(N(C)C)n1)S(=O)(=O)c1ccccc1Cl | -6 | -3 | -2 | 1 | -1 | 31*
CCOc1ccc(S(=O)(=O)N2CCC(C(=O)NCc3cccnc3)CC2)cc1C | -10 | 0 | -1 | 8 | 0 | 17
CN(c1cccc(NC(=O)Nc2cccc(Cl)c2)c1)S(C)(=O)=O | 73* | -22 | 17 | 72* | 17 | 98*
Cc1cccc(C(=O)OCC(=O)N2CCC(c3ccccc3)=N2)c1O | -7 | -3 | -1 | -25 | 0 | 24
C=CCNc1nc2c(c(=O)n(C)c(=O)n2C)n1Cc1ccc(F)cc1 | 40* | -8 | 7 | -31 | 5 | 29
C=CCc1cccc(/C=N/NC(=O)C(=O)Nc2ccc(C)cc2)c1O | -14 | -5 | -1 | -16 | 0 | 49*
O=C(CN1C(=O)S/C(=C/c2ccncc2)C1=O)Nc1ccccc1 | -2 | -10 | 4 | -7 | 7 | 64*
O=C(CCN1C(=O)CSc2ccccc21)Nc1ccc(OC(F)(F)F)cc1 | -26 | 4 | -2 | 10 | 2 | 9
COc1cccc(NC(=O)N(Cc2ccco2)C(C)c2cccs2)c1 (centres undefined) | -14 | -1 | 0 | -12 | 1 | 11
Cc1onc(-c2ccccc2Cl)c1C(=O)Nc1ccc(-c2cn3cccnc3n2)cc1 | -8 | -5 | 1 | 5 | 1 | 46*
c1ccc(CCNc2ncnc3ccccc23)cc1 | 32* | -19 | 11 | 2 | 9 | 40
O=C1CN(C(=O)COC(=O)COc2ccccc2)c2ccccc2N1 | 1 | 0 | 2 | 2 | 1 | 3
CCCCNC(=O)c1cc2c(=O)n3cccc(C)c3nc2n(Cc2ccncc2)c1=N | -16 | -4 | -2 | -22 | -1 | 41*
Cc1cc(C(=O)CSc2nc3ccccc3o2)c(C)n1C1CC1 | 6 | -19 | -2 | 41* | -1 | 33
COc1cccc2c1C(=O)c1c(O)c3c(c(O)c1C2=O)C[C@](O)(C(C)=O)C[C@H]3O[C@@H]1C[C@@H](N)[C@@H](O)[C@@H](C)O1 | 10 | -8 | 16 | 4 | 21* | 49*
CCN(CC)S(=O)(=O)c1cccc(NC(=O)CNc2cccc(S(=O)(=O)N3CCCC3)c2)c1 | 57* | -13 | 3 | 28 | 5 | 25
CCC1CCCCN1S(=O)(=O)c1ccc(NC(=O)c2nc(S(C)(=O)=O)ncc2Cl)cc1 (centres undefined) | 55* | -7 | -2 | 53* | -1 | 53*
SMILES | CHO parental Ca | OXTR potentiator | OXTR agonist | OX1R antag-1 | V1R ag counter | OX1R antag-2
Cc1ccccc1OCc1n(CC(=O)OC2CC(C)CCC2C(C)C)c2ccccc2[n+]1C (centres undefined) | 33* | -6 | 0 | 46* | 0 | 16
O=C(Nc1ncc([N+](=O)[O-])s1)C1CC(=O)N(c2ccc(F)cc2)C1 (centres undefined) | 16 | -9 | 9 | -17 | 5 | 26
CN(C)c1ccc(/C=C/C(=O)c2ccc3c(c2)OCO3)cc1 | 48* | -12 | 75* | 112* | 77* | 11
CCOC(=O)c1oc2ccc(S(=O)(=O)n3nc(-c4ccc(OC)cc4)cc3N)cc2c1C | 2 | -9 | -1 | -28 | 2 | 30
O=C(c1ccc(NC(=S)NCc2ccc(Cl)cc2)cc1)N1CCCCC1 | -5 | -12 | 21* | -4 | 21* | -7
CC(C)Cn1c(CCC(N)=O)nnc1SC(C)C(=O)Nc1ccc2c(c1)OCO2 (centres undefined) | 3 | -1 | 0 | -21 | 1 | 4
CN(C)c1ccc(C(CNS(=O)(=O)c2ccc([N+](=O)[O-])cc2)N2CCCC2)cc1 (centres undefined) | -15 | 1 | 3 | -32 | 1 | 71*
O=C(NNc1ccc([N+](=O)[O-])cc1[N+](=O)[O-])c1ccco1 | -7 | -12 | 5 | -20 | 10 | 86*
CC1Cc2ccccc2N1C(=O)C1CCCCN1S(=O)(=O)c1ccccc1 (centres undefined) | -10 | -1 | -2 | 5 | -1 | 49*
CCOC(=O)C1=C(O)C(=O)N(c2ccc(S(N)(=O)=O)cc2)C1c1ccc([N+](=O)[O-])cc1 (centres undefined) | -2 | 1 | 0 | 8 | 1 | 28
Cc1ccc(C(=O)Nc2ccc3nccnc3c2)cc1 | -22 | -8 | 0 | -17 | 0 | 46
COC(=O)C1CCN(C(=O)CN2C(=O)NC(CC(C)C)C2=O)CC1 (centres undefined) | 1 | -6 | 0 | 8 | 1 | -2
N=c1c(C(=O)NCC2CCCO2)cc2c(=O)n3ccccc3nc2n1Cc1ccc(F)cc1 (centres undefined) | 9 | -6 | -1 | -28 | -2 | 54*
CCOc1ccccc1NC(=O)COC(=O)c1ccc2ccccc2n1 | -14 | 2 | -1 | -21 | 0 | 1
Cc1cccc(OCc2nc(C#N)c(N3CC(C)CC(C)C3)o2)c1 (centres undefined) | 38* | -6 | -1 | -39 | 0 | 8
Cc1ccc(C(=O)N/C(=C\c2ccc(-c3cccc([N+](=O)[O-])c3)o2)C(=O)NC(C)(C)C)cc1 | -17 | 0 | -2 | 1 | 0 | 74*
Cc1ccc(S(=O)(=O)/N=C2/NC(=O)/C(=C/c3ccncc3)S2)cc1 | -10 | 4 | 0 | -9 | 1 | 6
Cc1cc(C=O)c(O)cc1O | -6 | -1 | 2 | -3 | 1 | 24

Compound activity (PubChem)
